PubChem BioAssay
Records with an inconclusive call do not appear.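 How the source made its calls, unless noted: active means cell viability at or below a set limit in both duplicate runs, the limit being the all-compound median minus 4 SD (cut at about 23% in these data, passing the limit was not always enough); inconclusive means no clear call, values can overlap the other calls; inactive means the rest.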

Key:
[1] = S. cerevisiae growth inhibition in permissive medium (OD615), pilot counter-assay for S. cerevisiae lifespan shortening project, permissive growth control (AID 705;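 active means growth inhibition above 25% in both replicates, a cutoff set 3 SD above the mean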); conditions: OD615, 24 h, at 10 µM, active compounds read high
Summary of the method: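 assay system = Saccharomyces cerevisiae strain carrying genetically modified DeaD replicative-lifespan system | medium = SC raffinose/galactose permissive medium | dosing = 10 µM single dose, 0.25% DMSO | schedule = 24 h compound exposure at 30 °C after 4 h pre-growth | measured by = OD at 615 nm | read-out basis = growth inhibition from lowered OD615 after 24 h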

[2] = S. cerevisiae growth inhibition in restrictive medium, OD615, pilot screen, restrictive growth control, yeast lifespan reduction project (AID 706;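 active means growth inhibition above a set limit, 3 SD over mean compound inhibition, in both replicates, cut at about 43% in these data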;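 further: modified DeaD lifespan yeast strain shifted to restrictive glucose medium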); conditions: OD615, 48 h, at 10 µM, active compounds read high
Summary of the method: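 Buffer or medium: CSMM-D glucose medium. Material: genetically modified Saccharomyces cerevisiae, DeaD replicative lifespan assay strain. Times: 48 h compound exposure at 30 °C. Measured by: optical density at 615 nm.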

[3] = doxorubicin toxicity protection in MRP-1 cells – H69AR cells, CellTiter-Glo, duplicate, MRP-1 activator project, pilot screen (AID 807;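 active means viability increase at or above a cutoff of the median across tested compounds plus 3 SD, cut at about 8.5% in these data, passing the limit was not always enough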;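 further: compound pretreatment 18-22 h then 72 h combined with doxorubicin; 0% = doxorubicin alone and 100% = vehicle without doxorubicin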); conditions: H69AR viability with doxorubicin, CellTiter-Glo luminescence; at 10 µM; active compounds read high
[4] = viability of HCT116 without oncogenic beta-catenin – human colon tumor cells, pilot screen (AID 823); conditions: HCT116 beta-catenin knockout viability, CellTiter-Glo, 60 h; at 10 µM; active compounds read low;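 further: 0% = wells killed by 20 µM Hyamine and 100% = untreated DMSO cell wells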
[5] = viability of PTEN-null HCT116 cells – cell-based, HCT116 clonal line, CellTiter-Glo, pilot screen (AID 824;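 active means viability at or below 27.92% in each of two runs, the all-compound median minus 4 SD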;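 further: 0% = 20 µM Hyamine control and 100% = vehicle cell control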); conditions: HCT116 PTEN-deleted viability, 60 h, at 10 µM, active compounds read low
[6] = RAM pathway blockade in budding yeast – dse1pr::URA3 reporter, 5-FOA selection, pilot screen (AID 869;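 active means inhibition over a set limit, the all-compound mean plus 3 SD, in both replicate runs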;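 further: 0% = DMSO wells with no growth and 100% = 10 µM 1-NA-PP1 with full growth; RAM network block rescues cells from 5-FOA so hits raise OD615 growth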); conditions: S. cerevisiae dse1pr::URA3 5-FOA growth, OD615, 2 d; at 10 µM; active compounds read high; strain carries analog-sensitive mutant Cbk1 kinase
[7] = RAM signaling pathway blockade in yeast – S. cerevisiae, Pdr1DBD-CYC8 efflux-inhibited sensitized strain, primary screen (AID 1298;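 active means RAM network inhibition above 8.4% in each of two replicates, 3 SD over the compound average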;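 further: 0% = DMSO untreated cells without growth and 100% = 10 µM 1-NA-PP1 full growth; higher means more yeast growth rescued from 5-FOA killing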); conditions: S. cerevisiae cbk1-as DSE1-URA3 strain, 5-FOA growth OD615, 2 d; at 50 µM; active compounds read high

Cc1ccc(N(C(C)C(=O)O)S(=O)(=O)c2cccnc2)cc1 (stereo not drawn)
inactive: growth inhibition [1] 2.72% | growth inhibition [2] 0.165% | viability increase [3] -1.52% | viability [4] 95.1% | viability [5] 101% | inhibition [6] -0.19% | RAM network inhibition [7] 1.61%

CC(=O)c1ccc(Nc2cc(C)nc3nc(C)nn23)cc1
inactive: growth inhibition [1] -0.07% | growth inhibition [2] -9.04% | viability increase [3] -3.3% | viability [4] 103% | viability [5] 100% | inhibition [6] 0.72% | RAM network inhibition [7] -1.56%

CCN1C(=O)NC2C1N(S(C)(=O)=O)CCN2S(C)(=O)=O (stereo not drawn)
inactive: growth inhibition [1] -1.72% | growth inhibition [2] 2.34% | viability increase [3] -0.57% | viability [4] 108% | viability [5] 92.1% | inhibition [6] 1.29% | RAM network inhibition [7] 4.02%

O=C(CN1CCOc2ccccc21)NC1CCCCCCC1
inactive: growth inhibition [1] -14.2% | growth inhibition [2] 21.8% | viability increase [3] -5.54% | viability [4] 75.5% | viability [5] 78.2% | inhibition [6] 1.38% | RAM network inhibition [7] 0.83%

COc1ccc(-c2nnc3ccc(SCC(=O)N4CCCC4)nn23)cc1
inactive: growth inhibition [1] 3.94% | growth inhibition [2] 1.08% | viability increase [3] -4.23% | viability [4] 101% | viability [5] 99.5% | inhibition [6] 1.44% | RAM network inhibition [7] 0.16%

O=C(CCCSc1nc2sc3c(c2c(=O)[nH]1)CCC3)NCCCO
inactive: growth inhibition [1] -8.91% | growth inhibition [2] 6.12% | viability increase [3] 0.57% | viability [4] 102% | viability [5] 99.8% | inhibition [6] 0.14% | RAM network inhibition [7] 1.44%

CCOc1ccc(OCC)c(S(=O)(=O)NCCCN2CCOCC2)c1
inactive: growth inhibition [1] -13.8% | growth inhibition [2] -12.2% | viability increase [3] -0.25% | viability [4] 99.8% | viability [5] 99% | inhibition [6] 0.535% | RAM network inhibition [7] 0.2%

COc1ccc(OC)c(C2CC(=O)N3CN(c4ccccc4)CSC3=C2C#N)c1 (stereo not drawn)
inactive: growth inhibition [1] 0.46% | growth inhibition [2] 26.8% | viability increase [3] -4.09% | viability [4] 96.2% | viability [5] 94.5% | inhibition [6] 1.09% | RAM network inhibition [7] 0.06%

CC1(C)Oc2ccc3ccc(=O)oc3c2-c2cnoc21
inactive: growth inhibition [1] 0.81% | growth inhibition [2] 5.33% | viability increase [3] -0.4% | viability [4] 104% | viability [5] 96.3% | inhibition [6] 1.08% | RAM network inhibition [7] 4.79%

CCCc1nc(N2CCN(C)CC2)c2sc(=S)n(-c3ccccc3)c2n1
inactive: growth inhibition [1] -8.52% | growth inhibition [2] 17.7% | viability increase [3] -2.47% | viability [4] 83.8% | viability [5] 82.6% | inhibition [6] 0.39% | RAM network inhibition [7] 6.13%

O=C(NC1CCN(Cc2ccccc2)CC1)C1CCN(c2nnc(-n3cccc3)s2)CC1
inactive: growth inhibition [1] 3.62% | growth inhibition [2] -0.61% | viability increase [3] -2.59% | viability [4] 82.2% | viability [5] 79.3% | inhibition [6] 0.53% | RAM network inhibition [7] 2.35%

Cc1ccc(C)c(N2CCN(C(=O)CCS(=O)(=O)c3cccc4nonc34)CC2)c1
inactive: growth inhibition [1] -16.3% | growth inhibition [2] -12.5% | viability increase [3] -5.38% | viability [4] 88.8% | viability [5] 91.8% | inhibition [6] 1.31% | RAM network inhibition [7] 6.07%

CCC(=O)Nc1c2c(nn1-c1ccc(OC)cc1)CS(=O)C2 (stereo not drawn)
inactive: growth inhibition [1] -6.53% | growth inhibition [2] 5.54% | viability increase [3] 0.56% | viability [4] 102% | viability [5] 94.1% | inhibition [6] 1.37% | RAM network inhibition [7] 2.55%

c1ccc(Oc2nc(Oc3ccccc3)nc(N3CCOCC3)n2)cc1
inactive: growth inhibition [1] -3.76% | growth inhibition [2] -9.93% | viability increase [3] -2.99% | viability [4] 83.7% | viability [5] 74.1% | inhibition [6] 0.355% | RAM network inhibition [7] 8.11%

Cc1c(C(=O)NCc2cccnc2)sc2nc(-c3ccccc3)cn12
inactive: growth inhibition [1] -4.69% | growth inhibition [2] 8.62% | viability increase [3] 0.16% | viability [4] 101% | viability [5] 89.5% | inhibition [6] 2.61% | RAM network inhibition [7] 7.67%

CCn1c(=NC(=O)CSC(C)=O)sc2cc(OC)ccc21
inactive: growth inhibition [1] -22.8% | growth inhibition [2] 7.25% | viability increase [3] -5.19% | viability [4] 64.1% | viability [5] 77.2% | inhibition [6] 1.25% | RAM network inhibition [7] 2.46%

COc1ccc(N2C(=O)C3CCCN3C2c2cc(OC)c(OC)cc2OC)cc1 (stereo not drawn)
inactive: growth inhibition [1] 8.35% | growth inhibition [2] 5.12% | viability increase [3] -3.74% | viability [4] 102% | viability [5] 90.4% | inhibition [6] 0.47% | RAM network inhibition [7] 7.38%

O=C(NCc1ccc(F)cc1)C1CCC(=O)N1CCc1ccccc1 (stereo not drawn)
inactive: growth inhibition [1] -5.54% | growth inhibition [2] 7.93% | viability increase [3] -0.77% | viability [4] 96.4% | viability [5] 93.2% | inhibition [6] 0.22% | RAM network inhibition [7] -1.59%

CCOC(=O)C1CCCN(C(=O)CN(c2ccc(OC)cc2)S(=O)(=O)c2c(C)noc2C)C1 (stereo not drawn)
inactive: growth inhibition [1] -7.31% | growth inhibition [2] -7.06% | viability increase [3] -2.84% | viability [4] 102% | viability [5] 93.8% | inhibition [6] 1.58% | RAM network inhibition [7] 1.13%

CCc1ccccc1S(=O)(=O)Cc1ccc(C(=O)NC(C)C)o1
inactive: growth inhibition [1] -2.43% | growth inhibition [2] -2.4% | viability increase [3] -1.52% | viability [4] 107% | viability [5] 97.6% | inhibition [6] 1.24% | RAM network inhibition [7] 3.36%

O=C(NCCCN1CCC(Cc2ccccc2)CC1)C1CC(=O)N(C2CCCC2)C1 (stereo not drawn)
inactive: growth inhibition [1] 1.72% | growth inhibition [2] -13.9% | viability increase [3] -2.03% | viability [4] 88.5% | viability [5] 83.7% | inhibition [6] -0.05% | RAM network inhibition [7] 2.13%

COc1ccc(-n2ncc3c(N(C)C4CCCCC4)ncnc32)cc1
inactive: growth inhibition [1] -13.1% | growth inhibition [2] -9.66% | viability increase [3] -3.73% | viability [4] 85.5% | viability [5] 77.9% | inhibition [6] 1.76% | RAM network inhibition [7] 4.58%

CCOC(=O)C1=C(C)NC(C)=C(C(=O)OCC)C1C(=O)O
inactive: growth inhibition [1] -3.05% | growth inhibition [2] -4.22% | viability increase [3] -3.51% | viability [4] 93.5% | viability [5] 90% | inhibition [6] 0.265% | RAM network inhibition [7] 1.53%

COc1ccccc1-c1coc2cc(O)cc(O)c2c1=O
inactive: growth inhibition [1] 3.81% | growth inhibition [2] 9.45% | viability increase [3] 0.63% | viability [4] 93.4% | viability [5] 92.6% | inhibition [6] 0.26% | RAM network inhibition [7] 0.05%
